Assay [1] addresses T1, Polyunsaturated fatty acid 5-lipoxygenase (Homo sapiens, UniProt P09917).
T1 sequence (P09917 whole entry): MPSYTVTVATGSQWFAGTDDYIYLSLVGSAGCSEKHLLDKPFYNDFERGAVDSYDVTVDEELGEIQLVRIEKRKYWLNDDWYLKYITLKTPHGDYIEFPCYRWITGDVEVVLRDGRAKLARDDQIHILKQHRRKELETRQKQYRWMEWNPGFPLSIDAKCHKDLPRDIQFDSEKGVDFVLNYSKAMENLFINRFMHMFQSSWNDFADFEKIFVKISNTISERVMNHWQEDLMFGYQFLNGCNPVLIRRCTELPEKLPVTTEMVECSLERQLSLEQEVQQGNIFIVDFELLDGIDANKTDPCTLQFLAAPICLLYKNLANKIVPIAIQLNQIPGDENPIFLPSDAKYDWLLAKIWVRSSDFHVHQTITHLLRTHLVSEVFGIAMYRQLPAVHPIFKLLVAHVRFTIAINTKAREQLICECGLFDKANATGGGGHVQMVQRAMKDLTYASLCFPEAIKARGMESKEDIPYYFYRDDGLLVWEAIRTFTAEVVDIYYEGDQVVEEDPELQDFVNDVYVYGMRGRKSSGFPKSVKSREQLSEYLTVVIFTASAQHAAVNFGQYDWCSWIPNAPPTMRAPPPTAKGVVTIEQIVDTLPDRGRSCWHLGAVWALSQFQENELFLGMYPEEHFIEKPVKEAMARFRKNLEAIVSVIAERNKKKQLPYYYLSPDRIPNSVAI
The assay can be described thus: Concentration required for 50 % inhibition of leukotriene B4 production in human PMN compared with controls in the absence of compound. The format is functional. Put shortly: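 Human PMN are isolated from citrated venous blood by dextran sedimentation, Ficoll-Hypaque and NH4Cl lysis. Cells (5×10^5/mL in HHBSS) are warmed 10 min at 37°C and given compound in DMSO for 2 min. They are stimulated with A23187 (10 μM) for 5 min and stopped with methanol. LTB4 is measured by radioimmunoassay.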

Assay [2] has as its system Rattus norvegicus. Description: Inhibition of antigen (IgE) induced bronchoconstriction in hyperreactive inbred rats at a dose of 1.5 mg/kg. The format is functional. Put shortly: (§1)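 Inbred hyperreactive rats receive compound orally 4 h before antigen, as a suspension in 0.4% methocel/0.5% Tween 80 (10 mL/kg). Methysergide (3 μg/kg iv) is given 5 min before ovalbumin aerosol challenge. Respiration is recorded by pneumotachograph. Percent inhibition is reduction in dyspnea duration versus vehicle controls, with Student's t test. ED50 is derived by linear regression.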

The target in assay [3] is T2, Polyunsaturated fatty acid 5-lipoxygenase (Rattus norvegicus, UniProt P12527).
T2 sequence (P12527 whole entry): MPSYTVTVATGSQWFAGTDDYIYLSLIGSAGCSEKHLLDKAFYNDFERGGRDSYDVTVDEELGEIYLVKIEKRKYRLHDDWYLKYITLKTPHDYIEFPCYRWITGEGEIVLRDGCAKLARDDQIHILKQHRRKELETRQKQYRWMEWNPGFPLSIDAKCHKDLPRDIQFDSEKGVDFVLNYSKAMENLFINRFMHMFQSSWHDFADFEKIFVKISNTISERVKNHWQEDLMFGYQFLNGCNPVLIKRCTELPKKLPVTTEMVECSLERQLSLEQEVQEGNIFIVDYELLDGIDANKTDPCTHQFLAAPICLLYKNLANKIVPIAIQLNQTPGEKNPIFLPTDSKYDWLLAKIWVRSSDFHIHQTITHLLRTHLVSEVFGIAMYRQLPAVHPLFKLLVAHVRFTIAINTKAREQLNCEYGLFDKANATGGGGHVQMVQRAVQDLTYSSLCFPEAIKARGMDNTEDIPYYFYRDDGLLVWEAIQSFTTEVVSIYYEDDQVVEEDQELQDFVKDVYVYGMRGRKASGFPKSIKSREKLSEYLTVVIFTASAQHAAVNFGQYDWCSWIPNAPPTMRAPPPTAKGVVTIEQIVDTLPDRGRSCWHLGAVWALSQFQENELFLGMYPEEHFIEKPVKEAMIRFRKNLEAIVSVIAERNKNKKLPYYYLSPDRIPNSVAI
The assay can be described thus: Concentration required for 50 % inhibition of arachidonic acid oxidation by rat 5-lipoxygenase. Put shortly: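 Rat PMN leukocyte 10000g supernatant is used as the enzyme. Incubation is run in 25 mM Na+/K+ phosphate pH 7.3 with 1 mM ATP, 0.5 mM CaCl2 and 0.5 mM mercaptoethanol. Inhibitor from DMSO (500-fold stock) is preincubated 2 min at 37°C. [14C]arachidonic acid is added to 10 μM final for 10 min at 37°C. Conversion to 5-HETE and 5,12-diHETEs is read by TLC radioscan. IC50 is derived by linear regression.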

The test system of assay [4] is Rattus norvegicus. The assay can be described thus: Inhibition of antigen (IgE) induced bronchoconstriction in hyperreactive inbred rats at a compound dose of 0.15 mg/kg. The format is functional. The method, boiled down: as §1
The subject of assay [5] is Rattus norvegicus. Description: Inhibition of antigen (IgE) induced bronchoconstriction in hyperreactive inbred rats at a compound dose of 0.5 mg/kg. The format is functional. The method, boiled down: as §1
The subject of assay [6] is Rattus norvegicus. The assay can be described thus: Inhibition of antigen (IgE) induced bronchoconstriction in hyperreactive inbred rats at a compound dose of 1.5 mg/kg. The format is functional. Put shortly: as §1
Assay [7] has as its system Rattus norvegicus. The assay can be described thus: Inhibition of antigen (IgE) induced bronchoconstriction in hyperreactive inbred rats at a compound dose of 5.0 mg/kg. The format is functional. Put shortly: as §1
Assay [8] deals with Rattus norvegicus. Description: Effect of antigen-induced dyspnea in hyperreactive inbred rats at 0.5 mg/kg of compound concentration. The format is functional. The method, boiled down:
as §1

The species entered for assay [9] is Rattus norvegicus. Description: Inhibition of hyperalgesia response induced by subplantar injection of platelet-activating factor in rat. The format is functional.
Assay [10] deals with Saimiri sciureus. Description: Inhibition of increase in pulmonary resistance and decrease in dynamic compliance of ascaris antigen-induced bronchoconstriction in squirrel monkeys at 0.25 mg/kg compound concentration.
Assay [11] has as its target T3, Seed linoleate 13S-lipoxygenase-1 (Glycine max, UniProt P08170).
T3 sequence (P08170 whole entry): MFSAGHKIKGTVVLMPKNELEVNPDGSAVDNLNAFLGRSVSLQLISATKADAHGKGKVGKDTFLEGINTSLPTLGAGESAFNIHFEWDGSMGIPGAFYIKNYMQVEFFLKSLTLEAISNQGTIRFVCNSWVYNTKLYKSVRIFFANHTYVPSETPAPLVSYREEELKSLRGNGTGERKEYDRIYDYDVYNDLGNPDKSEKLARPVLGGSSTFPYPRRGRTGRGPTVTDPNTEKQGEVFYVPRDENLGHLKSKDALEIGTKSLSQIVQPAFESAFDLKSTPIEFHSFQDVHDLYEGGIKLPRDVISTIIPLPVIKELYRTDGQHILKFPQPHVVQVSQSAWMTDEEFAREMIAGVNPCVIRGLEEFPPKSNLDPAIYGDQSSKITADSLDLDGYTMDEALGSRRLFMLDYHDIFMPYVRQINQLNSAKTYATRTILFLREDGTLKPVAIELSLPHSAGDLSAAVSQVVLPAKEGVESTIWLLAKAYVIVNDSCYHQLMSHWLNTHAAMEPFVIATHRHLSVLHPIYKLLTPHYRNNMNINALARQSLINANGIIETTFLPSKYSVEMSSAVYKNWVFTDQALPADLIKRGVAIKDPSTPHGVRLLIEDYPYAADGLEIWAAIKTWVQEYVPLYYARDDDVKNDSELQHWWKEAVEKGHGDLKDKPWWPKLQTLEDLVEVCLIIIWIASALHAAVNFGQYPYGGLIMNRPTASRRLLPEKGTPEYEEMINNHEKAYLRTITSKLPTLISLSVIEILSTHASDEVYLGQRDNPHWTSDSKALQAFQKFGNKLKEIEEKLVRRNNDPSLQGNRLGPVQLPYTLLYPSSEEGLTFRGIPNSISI
The assay can be described thus: Inhibitory activity towards soybean lipoxygenase.

Assay [12] deals with Rattus norvegicus. The assay can be described thus: Effect of antigen-induced dyspnea in hyperreactive inbred rats at 1.5 mg/kg of compound concentration. The format is functional. Put shortly:
as §1

SMILES strings stand for the structures.

The source of these data is ChEMBL document CHEMBL1124599, “Synthesis and structure-activity relationships of a novel class of 5-lipoxygenase inhibitors. 2-(Phenylmethyl)-4-hydroxy-3,5-dialkylbenzofurans: the development of L-656,224” (J Med Chem, 1989).

One may read the IC50 as the concentration that inhibits the measured activity by half. Low values mean inhibition by little substance, high ones a need for much substance. As usually defined, the inhibition in vivo is the drop in the measured response relative to a control, in per cent. A lower inhibition in vivo goes with a weak effect. Turning to `CCCc1cc(Cl)c2oc(Cc3ccc(OCC(=O)O)cc3)c(C)c2c1O`, in assay [1], half-maximal inhibition (IC50) was put at 105 nM. The compound also gave an inhibition in vivo at 1.5 mg/kg in assay [2] of 28%.
For the compound `CCOCc1cc(Cl)c2oc(Cc3ccc(OC)cc3)c(C)c2c1O`, half-maximal inhibition in assay [1] (IC50) was put at 291 nM.
As for `COc1ccc(Cc2oc3cccc(O)c3c2C)cc1`, the values for the concentration for half-maximal inhibition (IC50) in assay [3] and in assay [1] were 2070 nM and 574 nM, respectively.
For `COc1ccc(Cc2oc3c(Cl)cc(CCCO)c(O)c3c2C)cc1`, the IC50 in [3] was 161 nM; in [1], 76 nM. In assay [4], the inhibition in vivo at 0.15 mg/kg amounted to 39%. In assay [5], this compound yielded an inhibition in vivo at 0.5 mg/kg of 58%.
Turning to `CCCc1cc(F)c2oc(Cc3ccc(OC)cc3)c(C)c2c1O`, the figures for the IC50 in [3] and in [1] were 129 nM and 7 nM, respectively.
Compound `CCCc1cc(Cl)c2oc(Cc3ccc(Cl)cc3)c(C)c2c1O` displayed an IC50 in assay [1] of 26 nM.
On the same count and under the same terms, as for `COc1ccc(Cc2oc3c(Cl)cc(C)c(O)c3c2C)cc1`, the figure is 46 nM; as for `COc1ccc(Cc2oc3c(Cl)cc(Cl)c(O)c3c2C)cc1`, 860 nM.
As to `COc1ccc(Cc2oc3c(Cl)cc(C(C)(C)C)c(O)c3c2C)cc1`, the half-inhibitory concentration (IC50) in [1] was 99 nM. Besides, in assay [2], the inhibition in vivo at 1.5 mg/kg was found to be 32%.
As for `CCCc1cc(Cl)c2oc(Cc3ccccc3)c(C)c2c1O`, the IC50 in [1] was determined as 30 nM.
`CCCc1cc(C)c2oc(Cc3ccc(OC)cc3)c(C)c2c1O`: the IC50 in [3] was found to be 140 nM; in [1] it was 12 nM. In assay [6], this compound gave an inhibition in vivo at 1.5 mg/kg of 49%. Further, in [7], the inhibition in vivo at 5 mg/kg was 55%.
`CCCc1cc(Cl)c2oc(Cc3ccc(OC)cc3)c(CCC)c2c1O` showed an IC50 in [1] of 20 nM. That is a double-digit nanomolar value.
`COc1ccc(Cc2oc3c(Cl)ccc(O)c3c2C)cc1`: the IC50 was determined as 2000 nM in assay [3] and 376 nM in assay [1].
On to `CCCc1cc(Cl)c2oc(Cc3ccc(OC)cc3OC)c(C)c2c1O`, for which the IC50 in assay [1] is 13 nM.
Consider `COc1ccc(Cc2oc3c(Cl)cc(CCC(=O)O)c(O)c3c2C)cc1`, for which the IC50 in [1] worked out at 2130 nM. This compound showed an inhibition in vivo at 1.5 mg/kg in [2] of 11%.
As a reminder, the ED50 is the dose at which the effect has come halfway, by size or by number of responders. Low values mean an effect at a small dose, high ones a need for a large dose. As to `CCCc1cc(Cl)c2oc(Cc3ccc(OC)cc3)c(C)c2c1O`, the values for the IC50 in assay [3] and in assay [11] were 36 nM and 30 µM, respectively. The ED50 in assay [8] worked out at 0.7 mg/kg. In addition, the inhibition in vivo at 0.15 mg/kg in [4] worked out at 36%. Also, at 1.5 mg/kg the inhibition in vivo in assay [2] was 56%. The compound further gave an AD100 in assay [9] of 1.5 mg/kg. This compound showed an inhibition in vivo at 0.25 mg/kg in assay [10] of more than 85%. In [5], this compound came in with an inhibition in vivo at 0.5 mg/kg of 48%.
For the compound `C=CCc1cc(Cl)c2oc(Cc3ccc(OC)cc3)c(C)c2c1O`, half-maximal inhibition in assay [1] (IC50) required 20 nM. This counts as double-digit nanomolar.
With `CCCc1ccc2oc(Cc3ccc(OC)cc3)c(C)c2c1O`, the IC50 in assay [3] was 130 nM; in assay [1], 31 nM. The compound also returned an inhibition in vivo at 1.5 mg/kg in assay [2] of 64%. In assay [7], the inhibition in vivo at 5 mg/kg amounted to 66%. The same compound returned an ED50 in assay [12] of less than 0.5 mg/kg. The compound also had an inhibition in vivo at 0.5 mg/kg in [5] of 55%.
